The results in this text go back to ChEMBL document CHEMBL2321682, “Synthesis and Anti-inflammatory Evaluation of Novel Benzimidazole and Imidazopyridine Derivatives” (ACS Med Chem Lett, 2013).

As a reminder, the inhibition is the relative decrease from the control value, in per cent. As usually defined, the pIC50 is the negative decadic logarithm of the IC50, by convention in mol/L.

pIC50: −log10 of the molar value.

Series [1] concerns RAW264.7. The series can be described thus: Inhibition of LPS-induced TNF-alpha secretion in mouse RAW264.7 cells at 10 uM pretreated for 2 hrs prior to LPS addition measured after 22 hrs by ELISA. The format is functional. Put shortly: (§1)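 RAW 264.7 macrophages seeded at 4.0 × 10^5/plate overnight (37 °C, 5% CO2), pretreated 2 h with 10 μM compound (omeprazole as comparator), then LPS 0.5 μg/mL for 22 h. TNF-α and IL-6 in medium measured by ELISA, normalized to total cellular protein.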
In general terms: In an ELISA, binding on a coated surface is turned into a signal by an enzyme label.

Series [2] deals with RAW264.7. The series can be described thus: Inhibition of LPS-induced IL-6 secretion in mouse RAW264.7 cells at 10 uM pretreated for 2 hrs prior to LPS addition measured after 22 hrs by ELISA. The format is functional. In short, it runs like this: as §1
In series [3] the test system is RAW264.7. Put plainly: Inhibition of LPS-induced TNF-alpha secretion in mouse RAW264.7 cells pretreated for 2 hrs prior to LPS addition measured after 22 hrs by ELISA. In kind it is functional, cell-based. In short, it runs like this:
(§2)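 Dose–response for IC50. RAW264.7 cells were seeded at 1.2 × 10^6/plate overnight at 37 °C, 5% CO2. They were pretreated 2 h with 1.0, 5.0 or 10 μM compound, then given LPS 0.5 μg/mL for 22 h. Medium TNF-α or IL-6 was quantified by ELISA and normalized to total protein.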

For series [4], the system named is RAW264.7. Put plainly: Inhibition of LPS-induced IL-6 secretion in mouse RAW264.7 cells pretreated for 2 hrs prior to LPS addition measured after 22 hrs by ELISA. The format is functional, cell-based. Put shortly:
as §2

Series [5] is described as follows: Cytotoxicity against human HL7702 cells assessed as inhibition of cell viability at 20 uM after 24 to 72 hrs by MTT assay. The format is cell-based. Conditions: l02, 20 µM. In short, it runs like this:
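Human normal liver HL-7702 cells exposed to 20 μM compound for 24, 48 and 72 h; viability read by MTT.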
On the technique in general: Formazan colour is commonly taken as a measure of viable cells.

Series [6] deals with Mus musculus. The series can be described thus: Antiinflammatory activity against LPS-induced C57BL/6 mouse sepsis model assessed as increase in survival rate at 15 mg/kg, iv administered 15 mins after LPS injection measured for 7 days. In kind it is functional. Put shortly:
(§3)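 Mice received LPS 20 mg/kg iv. Test agent was given iv as its HCl salt at 15 mg/kg, either 15 min after LPS (line 1, therapeutic) or 15 min before LPS (line 2, preventive). Survival and body weight were recorded daily for 7 days. Data pool two experiments, n = 12 per group, compared with the LPS-alone group.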

Series [7] relates to Mus musculus. Put plainly: Antiinflammatory activity against LPS-induced C57BL/6 mouse sepsis model assessed as increase in survival rate at 15 mg/kg, iv administered 15 mins prior to LPS injection measured for 7 days. The format is functional. In short, it runs like this: as §3

Consider `CCCn1c(-c2cn(C)c3ccccc23)nc2ccc(N3CCN(C)CC3)nc21`, for which the inhibition at 10 µM in series [1] was 50%.
Take `CCCn1c(-c2ccc(C)s2)nc2ccc(N3CCN(C)CC3)nc21`: the inhibition at 10 µM in series [2] was above 50%; in series [1], 50%. For the same compound, the values for the pIC50 in series [3] and in series [4] were 5.14 and 5.55, respectively. The inhibition entry in series [3] and in series [4] was “Dose-dependent effect” in each case.
For the compound `CCCn1c(-c2c[nH]c3ccccc23)nc2ccc(N3CCN(C)CC3)nc21`, the inhibition at 10 µM in series [2] was determined as 81.4%; in series [1], 64.8%. Besides, the figures for the pIC50 in series [3] and in series [4] were 4.85 and 5.37, respectively. For the same compound, the inhibition result in series [3] and in series [4] was “Dose-dependent effect” throughout.
As for `CCCn1c(-c2ccccc2Br)nc2ccc(N3CCN(C)CC3)nc21`, in series [1], the inhibition at 10 µM turned out to be 50%.
On to `CCCn1c(-c2c[nH]c3ncccc23)nc2ccc(N3CCN(C)CC3)nc21` [listing 1 of 2 here], for which the inhibition at 10 µM in series [2] is above 50%; in series [1], 50%. Moreover, the pIC50 in series [3] is 5.32; in series [4], 5.79. Further, in series [5], the Activity entry is “Non-toxic”.
Regarding `COc1ccccc1-c1nc2ccc(N3CCN(C)CC3)nc2[nH]1`, the inhibition at 10 µM in series [1] worked out at 50%.
On the same count and under the same terms, with `CCCn1c(-c2ccccc2OC)nc2ccc(N3CCN(C)CC3)nc21` the figure was 50%.
Same read-out and setting: with `CCCn1c(-c2cn(C)c3ccccc23)nc2ccc(N3CCOCC3)nc21` the figure was 50%.
Turning to `CCCn1c(-c2c[nH]c3ncccc23)nc2ccc(N3CCN(C)CC3)nc21` [listing 2 of 2 here], the inhibition result in series [3] and in series [4] was “Dose-dependent effect” throughout.
In the case of `CCN(CC)CCn1c(-c2ccccc2OC)nc2cc(Cl)ccc21`, the inhibition at 10 µM in series [1] is 50%.
Regarding `CCCn1c(-c2c[nH]c3ncccc23)nc2ccc(N3CCN(C)CC3)nc21.Cl`, the Activity in series [6] and in series [7] was 50% throughout.
For `CCCn1c(-c2c[nH]c3ccc(Br)cc23)nc2ccc(N3CCN(C)CC3)nc21`, the inhibition at 10 µM in series [2] was above 50%; in series [1] it was 50%. In addition, the figures for the negative logarithm of the IC50 (pIC50) in series [3] and in series [4] were 5.70 and 5.92, respectively. Further, the inhibition result in series [3] and in series [4] was “Dose-dependent effect” in each case. In addition, the Activity result in series [5] is “Toxic”.
In the case of `Cc1ccc(-c2nc3ccc(N4CCN(C)CC4)nc3[nH]2)s1`, the inhibition at 10 µM in series [1] stood at 50%.
Turning to `CCCn1c(-c2ccccc2F)nc2ccc(N3CCN(C)CC3)nc21`, the inhibition at 10 µM in series [1] came to 50%.
Still for that read-out and setting: the figure for `CN1CCN(c2ccc3nc(-c4c[nH]c5ccccc45)[nH]c3n2)CC1` is 50%.
Regarding `CCCn1c(-c2ccc(OCCCN(C)C)cc2)nc2ccc(N3CCN(C)CC3)nc21`, the inhibition at 10 µM in series [2] is above 50%; in series [1] it was 50%. Further, the pIC50 in series [3] is 4.91; in series [4] it was 5.48. For the same compound, the inhibition result in series [3] and in series [4] was “Dose-dependent effect” in each case. For the same compound, in series [5], the Activity result is listed as “Non-toxic”.
For `CCCn1c(-c2ccc(C)s2)nc2ccc(N3CCOCC3)nc21`, the inhibition at 10 µM in series [1] was 50%.
